Activity calls are given as the source filed them.
Experiments:
[1] = target: T1, Fatty-acid amide hydrolase 1 (Rattus norvegicus) (UniProt P97612); test: Reversible inhibition of rat brain FAAH at 0.2 to 2 uM using [3H]AEA as substrate preincubated for 60 mins followed by 20 fold compound dilution and subsequent substrate addition by liquid scintillation counting analysis
T1 sequence (whole entry): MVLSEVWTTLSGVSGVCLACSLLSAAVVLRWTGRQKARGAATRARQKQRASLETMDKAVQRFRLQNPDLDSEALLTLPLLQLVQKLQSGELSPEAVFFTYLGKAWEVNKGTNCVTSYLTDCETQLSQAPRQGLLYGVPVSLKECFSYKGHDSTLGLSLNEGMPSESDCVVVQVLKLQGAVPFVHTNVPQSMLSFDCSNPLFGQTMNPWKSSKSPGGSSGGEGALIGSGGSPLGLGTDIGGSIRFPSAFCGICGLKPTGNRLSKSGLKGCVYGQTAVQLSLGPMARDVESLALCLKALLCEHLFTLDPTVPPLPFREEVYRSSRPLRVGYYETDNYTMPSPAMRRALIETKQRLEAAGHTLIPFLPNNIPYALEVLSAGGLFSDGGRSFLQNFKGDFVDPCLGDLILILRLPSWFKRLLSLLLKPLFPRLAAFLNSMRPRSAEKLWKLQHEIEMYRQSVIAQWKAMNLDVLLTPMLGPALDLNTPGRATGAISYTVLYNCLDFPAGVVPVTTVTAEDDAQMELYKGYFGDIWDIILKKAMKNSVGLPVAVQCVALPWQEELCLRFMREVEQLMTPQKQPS
In short: (§1)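 Rat brain homogenate at 20-fold normal strength was preincubated with vehicle or compound for 60 min, then diluted 20-fold and assayed with [3H]AEA for 10 min at 37 °C. In parallel, compound was added to vehicle-preincubated aliquots at the post-dilution free concentrations and at the undiluted final concentrations. Tritium was counted after charcoal separation.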

[2] = target: T1, Fatty-acid amide hydrolase 1 (Rattus norvegicus); test: Inhibition of rat brain FAAH using [3H]AEA as substrate after 10 mins in presence of N-(3-Chloropyridin-2-yl)-2-(4-((2-(trifluoromethyl)pyridin-4-yl)amino)phenyl)propanamide by liquid scintillation counting analysis
In short: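 Rat (Wistar or Sprague-Dawley) brain homogenate without cerebella, washed and pre-incubated 15 min at 37 °C to clear endogenous substrate. Compound (in ethanol or DMSO) was mixed with 1 µg protein on ice in 10 mM Tris-HCl, 1 mM EDTA, pH 7.4. Reaction used 0.5 µM [3H]AEA with fatty acid-free BSA for 10 min at 37 °C. It was stopped with charcoal/HCl, and supernatant tritium was counted. ≥5 half-log concentrations, ≥3 experiments; maximum inhibition = 100 − fitted bottom.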

[3] = target: T2, Fatty-acid amide hydrolase 1 (Homo sapiens, UniProt O00519); test: Inhibition of FAAH (unknown origin) expressed in human HeLa cells using [3H]AEA as substrate after 2 hrs by liquid scintillation counting analysis; type: cell-based
T2 sequence (O00519 whole entry): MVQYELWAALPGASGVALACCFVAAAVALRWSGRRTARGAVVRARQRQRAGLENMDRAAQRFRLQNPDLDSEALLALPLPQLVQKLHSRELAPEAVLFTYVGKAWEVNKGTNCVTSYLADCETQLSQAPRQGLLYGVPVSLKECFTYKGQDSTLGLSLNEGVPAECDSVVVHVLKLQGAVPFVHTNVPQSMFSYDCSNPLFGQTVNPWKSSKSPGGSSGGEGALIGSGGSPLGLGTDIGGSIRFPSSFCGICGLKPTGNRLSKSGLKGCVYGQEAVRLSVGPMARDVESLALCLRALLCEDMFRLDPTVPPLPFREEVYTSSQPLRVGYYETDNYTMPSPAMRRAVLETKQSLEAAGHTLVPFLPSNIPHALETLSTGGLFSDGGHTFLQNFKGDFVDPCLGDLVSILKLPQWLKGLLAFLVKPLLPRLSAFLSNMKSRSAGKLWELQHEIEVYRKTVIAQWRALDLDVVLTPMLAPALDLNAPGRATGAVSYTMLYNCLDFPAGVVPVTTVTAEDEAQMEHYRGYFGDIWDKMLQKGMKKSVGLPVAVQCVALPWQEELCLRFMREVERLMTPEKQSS

[4] = target: T3, Fatty-acid amide hydrolase 1 (Rattus norvegicus, UniProt P97612); test: Competitive inhibition of rat brain FAAH using [3H]AEA as substrate after 10 mins by Dixon plot analysis
T3 sequence (P97612 whole entry): T1 sequence (whole entry)
In short: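 Kinetic study in rat brain homogenate (1 µg protein per assay). [3H]AEA hydrolysis ran for 10 min at 37 °C in Tris-EDTA buffer, pH 7.4, with the AEA:fatty acid-free BSA ratio held at 1:~4.5 across substrate levels. Radioactivity was measured by charcoal separation and scintillation counting. Data were fitted to competitive, mixed-type and non-competitive models, and the best model was chosen by Akaike's criterion.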

[5] = target: T2, Fatty-acid amide hydrolase 1; test: Inhibition of FAAH (unknown origin) expressed in human HeLa cells transfected with empty vector using [3H]AEA as substrate after 2 hrs by liquid scintillation counting analysis; type: cell-based
Homo sapiens = species on record: Homo sapiens; test: Selectivity ratio of IC50 for FAAH T488A mutant (unknown origin) expressed in human HeLa cells after 2 hrs to IC50 for FAAH (unknown origin) expressed in human HeLa cells transfected with empty vector after 2 hrs; type: cell-based
[6] = target: T4, Fatty-acid amide hydrolase 1 (Mus musculus) (UniProt O08914); test: Inhibition of B6CBAF1/J mouse brain FAAH using [3H]AEA as substrate after 10 mins in presence of N-(3-Methylpyridin-2-yl)-2-(4-((2-(trifluoromethyl)pyridin-4-yl)amino)phenyl)propanamide by Dixon plot analysis
T4 sequence (whole entry): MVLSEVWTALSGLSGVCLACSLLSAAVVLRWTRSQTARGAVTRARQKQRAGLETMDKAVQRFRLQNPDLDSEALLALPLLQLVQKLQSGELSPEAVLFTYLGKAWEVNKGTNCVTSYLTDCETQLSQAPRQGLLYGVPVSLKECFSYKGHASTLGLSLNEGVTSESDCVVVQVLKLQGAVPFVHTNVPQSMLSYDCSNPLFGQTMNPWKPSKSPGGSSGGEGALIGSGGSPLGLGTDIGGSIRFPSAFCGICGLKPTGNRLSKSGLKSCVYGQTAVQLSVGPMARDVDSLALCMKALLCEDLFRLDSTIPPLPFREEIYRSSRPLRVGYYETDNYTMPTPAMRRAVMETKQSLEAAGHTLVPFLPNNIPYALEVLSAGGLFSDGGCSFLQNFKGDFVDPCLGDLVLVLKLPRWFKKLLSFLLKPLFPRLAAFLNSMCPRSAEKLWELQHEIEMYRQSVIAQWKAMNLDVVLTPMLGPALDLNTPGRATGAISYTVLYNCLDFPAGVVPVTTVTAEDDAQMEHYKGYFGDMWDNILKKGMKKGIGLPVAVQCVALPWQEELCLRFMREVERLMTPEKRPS
In short: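 Kinetic study in brain homogenate from male B6CBAF1/J mice (0.3 µg protein per assay). [3H]AEA hydrolysis ran for 10 min at 37 °C in Tris-EDTA buffer, pH 7.4, with the AEA:fatty acid-free BSA ratio held at 1:~4.5. Products were separated on charcoal and counted by scintillation. Competitive, mixed-type and non-competitive fits were compared by Akaike's criterion.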

[7] = target: T1, Fatty-acid amide hydrolase 1 (Rattus norvegicus); test: Reversible inhibition of rat brain FAAH at 0.03 to 1 uM using [3H]AEA as substrate preincubated for 60 mins followed by 20 fold compound dilution and subsequent substrate addition by liquid scintillation counting analysis; in short: as §1

inhibition [1] | inhibition [2] | IC50 [3] [µM] | Ki [4] [µM] | IC50 [5] [µM] | inhibition [6] | inhibition [7] | SMILES | Ratio IC50 (Homo sapiens)
Active | Active | 2.2 to 6.5 | 0.39 | 2.5 | – | – | Cc1cccnc1NC(=O)C(C)c1ccc(Nc2ccnc(C(F)(F)F)c2)cc1 (stereo not drawn) | 3.8
– | – | – | – | – | Active | Active | CC(C(=O)Nc1ncccc1Cl)c1ccc(Nc2ccnc(C(F)(F)F)c2)cc1 (stereo not drawn) | –

— ChEMBL document CHEMBL4138113, “Novel propanamides as fatty acid amide hydrolase inhibitors” (Eur J Med Chem, 2017)
